For 46 compounds, IC50 results are on record in ChEMBL document CHEMBL1127442, “Triazolinone biphenylsulfonamide derivatives as orally active angiotensin II antagonists with potent AT1 receptor affinity and enhanced AT2 affinity” (J Med Chem, 1994).

In general, IC50 refers to the concentration needed to halve the response being measured.

The target in assay [1] is T1, Type-2 angiotensin II receptor (Rattus norvegicus, UniProt P35351).
T1 sequence (P35351 whole entry): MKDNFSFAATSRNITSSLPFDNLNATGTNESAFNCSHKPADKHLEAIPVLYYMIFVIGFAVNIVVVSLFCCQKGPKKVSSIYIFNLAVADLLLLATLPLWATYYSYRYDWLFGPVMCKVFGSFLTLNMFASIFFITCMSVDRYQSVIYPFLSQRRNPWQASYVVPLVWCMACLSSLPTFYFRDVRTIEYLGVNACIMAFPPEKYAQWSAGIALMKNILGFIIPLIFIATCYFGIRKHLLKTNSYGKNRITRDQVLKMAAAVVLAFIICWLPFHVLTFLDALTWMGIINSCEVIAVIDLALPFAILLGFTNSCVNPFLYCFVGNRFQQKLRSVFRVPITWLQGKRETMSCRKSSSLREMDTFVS
Kind of assay: In vitro inhibitory activity against angiotensin II rat midbrain AT2 receptor using radioligand [125I]-Sar Ile-AII. In outline: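 Dithiothreitol ([…]) was added to the assay mixture to abolish residual AT1 binding. Tubes were run in duplicate, and IC50 came from nonlinear regression of displacement curves.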

Assay [2] addresses T2, Type-1 angiotensin II receptor (Oryctolagus cuniculus, UniProt P34976).
T2 sequence (P34976 whole entry): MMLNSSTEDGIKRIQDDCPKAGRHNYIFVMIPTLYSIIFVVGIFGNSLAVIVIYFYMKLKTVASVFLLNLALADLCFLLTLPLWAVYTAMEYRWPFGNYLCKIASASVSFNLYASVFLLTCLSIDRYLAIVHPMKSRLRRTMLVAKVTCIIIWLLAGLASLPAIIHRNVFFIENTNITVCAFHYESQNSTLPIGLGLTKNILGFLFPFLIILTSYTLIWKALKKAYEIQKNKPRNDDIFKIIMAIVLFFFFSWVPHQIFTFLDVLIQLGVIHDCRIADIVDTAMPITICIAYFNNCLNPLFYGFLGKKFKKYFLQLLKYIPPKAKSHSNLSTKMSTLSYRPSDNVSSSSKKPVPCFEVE
In words: In vitro inhibitory activity against angiotensin II rabbit aorta AT1 receptor using radioligand [125I]-Sar Ile-AII. The class given is tissue-based.

For the compound `CCCCc1nn(-c2ccccc2C(F)(F)F)c(=O)n1Cc1ccc(-c2ccccc2S(=O)(=O)NC(=O)c2cc(C)oc2C)cc1`, the IC50 worked out at 310 nM in assay [1] and 1 nM in assay [2].
On the same counts, the results for `CCCCc1nn(-c2ccccc2C(F)(F)F)c(=O)n1Cc1ccc(-c2ccccc2S(=O)(=O)Nc2nc3ccccc3o2)cc1` are 700 nM and 5.2 nM.
On to `CCCCc1nn(-c2ccccc2C(F)(F)F)c(=O)n1Cc1ccc(-c2ccccc2S(=O)(=O)NC(=O)C2CC3CCC2C3)cc1` (configuration not stated), for which the IC50 in assay [1] was 100 nM; in assay [2] it was 0.39 nM.
As to `CCCCc1nn(-c2ccccc2C(F)(F)F)c(=O)n1Cc1ccc(-c2ccccc2S(=O)(=O)NC(=O)NC(C)(C)C)cc1`, the IC50 in assay [1] turned out to be 130 nM; in assay [2] it was 2.6 nM.
For `CCCCc1nn(-c2ccccc2C(F)(F)F)c(=O)n1Cc1ccc(-c2ccccc2S(=O)(=O)NC(=O)c2cc(Cl)ccc2Cl)cc1`, the IC50 in assay [1] came to 26 nM; in assay [2], 0.48 nM.
On the same counts, the results for `CCCCc1nn(-c2ccccc2C(F)(F)F)c(=O)n1Cc1ccc(-c2ccccc2S(=O)(=O)NC(=O)C2CCCCC2)cc1` are 160 nM and 0.15 nM.
On the same counts, the results for `CCCCc1nn(-c2ccccc2Cl)c(=O)n1Cc1ccc(-c2ccccc2S(N)(=O)=O)cc1` are 24000 nM and 820 nM.
On the same counts, the results for `CCCCc1nn(-c2ccccc2C(F)(F)F)c(=O)n1Cc1ccc(-c2ccccc2S(=O)(=O)NC(=O)c2ccc(F)cc2)cc1` are 500 nM and 0.68 nM.
For the compound `CCCCc1nn(-c2c(Cl)cccc2Cl)c(=O)n1Cc1ccc(-c2ccccc2S(=O)(=O)NC(=O)c2ccccc2)cc1`, the IC50 in assay [1] turned out to be 500 nM; in assay [2] it was 2.6 nM.
On the same counts, the results for `CCCCc1nn(-c2ccccc2C(F)(F)F)c(=O)n1Cc1ccc(-c2ccccc2S(=O)(=O)NC#N)cc1` are > 1000 nM and 4.7 nM.
On the same counts, the results for `CCCCc1nn(-c2ccccc2C(F)(F)F)c(=O)n1Cc1ccc(-c2ccccc2S(=O)(=O)NC(=O)C2CCCCCC2)cc1` are 270 nM and 0.3 nM.
Take `CCCCc1nn(-c2ccccc2C(F)(F)F)c(=O)n1Cc1ccc(-c2ccccc2S(=O)(=O)NC(=O)CCC2CCCC2)cc1`: the IC50 in assay [1] turned out to be 720 nM; in assay [2] it was 1.2 nM.
On the same counts, the results for `CCCCc1nn(-c2ccccc2C(F)(F)F)c(=O)n1Cc1ccc(-c2ccccc2S(=O)(=O)NC(=O)C2CC2C)cc1` (configuration not stated) are 120 nM and 0.56 nM.
Consider `CCCCc1nn(-c2ccccc2C(F)(F)F)c(=O)n1Cc1ccc(-c2ccccc2S(=O)(=O)NC(=O)c2ccccc2C(F)(F)F)cc1`, for which the IC50 in assay [1] was 220 nM; in assay [2] it was 0.27 nM.
On the same counts, the results for `CCCCc1nn(-c2ccccc2C(F)(F)F)c(=O)n1Cc1ccc(-c2ccccc2S(=O)(=O)NC(=O)c2cc(OC)c(OC)c(OC)c2)cc1` are 6500 nM and 21 nM.
On to `CCCCc1nn(-c2ccccc2C(F)(F)F)c(=O)n1Cc1ccc(-c2ccccc2S(=O)(=O)NC(=O)c2cc(C)oc2C(F)(F)F)cc1`, for which the IC50 in assay [1] was 60 nM; in assay [2], 0.17 nM.
Turning to `CCCc1nn(-c2ccccc2C(F)(F)F)c(=O)n1Cc1ccc(-c2ccccc2S(=O)(=O)NC(=O)C2CC2)cc1`, the IC50 in assay [1] was found to be 410 nM; in assay [2], 18 nM.
On the same counts, the results for `CCCCc1nn(-c2ccccc2C(F)(F)F)c(=O)n1Cc1ccc(-c2ccccc2S(=O)(=O)NC(=O)C2CCOC2)cc1` (configuration not stated) are 280 nM and 2.8 nM.
On the same counts, the results for `CCCCc1nn(CC(C)(C)C)c(=O)n1Cc1ccc(-c2ccccc2S(=O)(=O)NC(=O)c2ccccc2)cc1` are 2300 nM and 3.3 nM.
On the same counts, the results for `CCCCc1nn(-c2ccccc2C(F)(F)F)c(=O)n1Cc1ccc(-c2ccccc2S(=O)(=O)NC(=O)c2ccc(C#N)cc2)cc1` are 400 nM and 0.76 nM.
Turning to `CCCCc1nn(-c2ccccc2C(F)(F)F)c(=O)n1Cc1ccc(-c2ccccc2S(=O)(=O)NC(=O)CCCCCN)cc1`, the IC50 was found to be 100 nM in assay [1] and 1.3 nM in assay [2].
On the same counts, the results for `CCCc1nn(-c2ccccc2C(F)(F)F)c(=O)n1Cc1ccc(-c2ccccc2S(=O)(=O)NC(=O)c2ccccc2)cc1` are 520 nM and 13 nM.
Turning to `CCCCc1nn(-c2ccccc2C(F)(F)F)c(=O)n1Cc1ccc(-c2ccccc2S(=O)(=O)NS(=O)(=O)C(C)C)cc1`, the IC50 in assay [1] turned out to be 3600 nM; in assay [2] it was 0.16 nM.
On the same counts, the results for `CCCCc1nn(-c2ccccc2C(F)(F)F)c(=O)n1Cc1ccc(-c2ccccc2S(=O)(=O)NC(=O)C2(C)SCCS2)cc1` are 80 nM and 0.22 nM.
On the same counts, the results for `CCCCc1nn(-c2ccccc2C(F)(F)F)c(=O)n1Cc1ccc(-c2ccccc2S(=O)(=O)NC(=O)C2CC2)cc1` are 110 nM and 1.5 nM.
On the same counts, the results for `CCCCc1nn(-c2ccccc2C(F)(F)F)c(=O)n1Cc1ccc(-c2ccccc2S(=O)(=O)NC(=O)c2cc3ccccc3s2)cc1` are 430 nM and 0.31 nM.
Take `CC1CC1Cc1nn(-c2ccccc2C(F)(F)F)c(=O)n1Cc1ccc(-c2ccccc2S(=O)(=O)NC(=O)c2ccccc2)cc1` (configuration not stated): the IC50 in assay [1] was 500 nM; in assay [2], 5.8 nM.
On to `CCCCc1nn(-c2ccccc2C(F)(F)F)c(=O)n1Cc1ccc(-c2ccccc2S(=O)(=O)NC(=O)NC(C)C)cc1`, for which the IC50 in assay [1] turned out to be 300 nM; in assay [2] it was 1.1 nM.
On the same counts, the results for `CCCCc1nn(-c2ccccc2C(F)(F)F)c(=O)n1Cc1ccc(-c2ccccc2S(=O)(=O)NC(=O)c2ccccc2OC)cc1` are 72 nM and 0.41 nM.
On the same counts, the results for `CCCCc1nn(-c2ccccc2C(F)(F)F)c(=O)n1Cc1ccc(-c2ccccc2S(=O)(=O)NC(=O)CCCC(=O)O)cc1` are 1500 nM and 5.5 nM.
On the same counts, the results for `CCCCc1nn(-c2ccccc2C(F)(F)F)c(=O)n1Cc1ccc(-c2ccccc2S(=O)(=O)NC(=O)c2ccc(Cl)cc2)cc1` are 520 nM and 1.2 nM.
For `CCCCc1nn(-c2ccccc2C(F)(F)F)c(=O)n1Cc1ccc(-c2ccccc2S(=O)(=O)NC(=O)c2ccccc2Cc2ccccc2)cc1`, the IC50 amounted to 190 nM in assay [1] and 0.82 nM in assay [2].
As for `CCCCc1nn(-c2ccccc2C(F)(F)F)c(=O)n1Cc1ccc(-c2ccccc2S(=O)(=O)NC(=O)c2cccc(Cl)c2Cl)cc1`, the IC50 in assay [1] worked out at 780 nM; in assay [2], 0.72 nM.
With `CCCCc1nn(-c2ccccc2C(F)(F)F)c(=O)n1Cc1ccc(-c2ccccc2S(=O)(=O)NC(=O)c2cccc(C(F)(F)F)c2)cc1`, the IC50 in assay [1] stood at 580 nM; in assay [2] it was 3.3 nM.
Regarding `CCCCc1nn(-c2ccccc2C(F)(F)F)c(=O)n1Cc1ccc(-c2ccccc2S(=O)(=O)NC(=O)c2cc(Br)sc2Br)cc1`, the IC50 in assay [1] is 84 nM; in assay [2], 0.67 nM.
`CCCCc1nn(-c2ccccc2C(F)(F)F)c(=O)n1Cc1ccc(-c2ccccc2-c2nnn[nH]2)cc1`: the IC50 in assay [1] is 23000 nM; in assay [2], 0.78 nM.
For the compound `CCCCOC(=O)NS(=O)(=O)c1ccccc1-c1ccc(Cn2c(CCCC)nn(-c3ccccc3C(F)(F)F)c2=O)cc1`, the IC50 in assay [1] turned out to be 190 nM; in assay [2] it was 0.59 nM.
On the same counts, the results for `CCCCc1nn(-c2ccccc2C(F)(F)F)c(=O)n1Cc1ccc(-c2ccccc2S(=O)(=O)NC(=O)c2ccsc2)cc1` are 300 nM and 5 nM.
As for `CCCCc1nn(-c2ccccc2C(F)(F)F)c(=O)n1Cc1ccc(-c2ccccc2S(=O)(=O)NC(=O)c2ocnc2C)cc1`, the IC50 in assay [1] amounted to 35 nM; in assay [2] it was 1.1 nM.
Turning to `CCCCc1nn(-c2ccccc2C(F)(F)F)c(=O)n1Cc1ccc(-c2ccccc2S(=O)(=O)NC(=O)C2C(C)(C)C2(C)C)cc1`, the IC50 in assay [1] worked out at 130 nM; in assay [2], 3.3 nM.
On the same counts, the results for `O=C(NS(=O)(=O)c1ccccc1-c1ccc(Cn2c(CCCC(F)(F)F)nn(-c3ccccc3C(F)(F)F)c2=O)cc1)c1ccccc1` are > 300 nM and 5.5 nM.
On the same counts, the results for `CCCCc1nn(-c2ccccc2C(F)(F)F)c(=O)n1Cc1ccc(-c2ccccc2S(=O)(=O)NC(=O)c2ccc(Br)o2)cc1` are 170 nM and 0.4 nM.
On the same counts, the results for `CCCCc1nn(-c2ccccc2C(F)(F)F)c(=O)n1Cc1ccc(-c2ccccc2S(=O)(=O)NC(=O)C(F)(F)F)cc1` are 400 nM and 0.8 nM.
In the case of `CCCCc1nn(-c2ccccc2C(F)(F)F)c(=O)n1Cc1ccc(-c2ccccc2S(=O)(=O)Nc2ccc([N+](=O)[O-])cc2)cc1`, the IC50 amounted to 5200 nM in assay [1] and 78 nM in assay [2].
Take `CCCCc1nn(-c2ccccc2C(F)(F)F)c(=O)n1Cc1ccc(-c2ccccc2S(=O)(=O)NC(=O)c2oc3ccccc3c2C)cc1`: the IC50 in assay [1] stood at 130 nM; in assay [2], 0.43 nM.
Regarding `CCCCc1nn(-c2ccccc2C(F)(F)F)c(=O)n1Cc1ccc(-c2ccccc2S(=O)(=O)NC(=O)C2SCCS2)cc1`, the values for the IC50 in assay [1] and in assay [2] were 35 nM and 0.35 nM, respectively.
